The list is not random: actives were taken first. Their share in the collection is about 1.4%.
Tn6 DDE FP – inhibitors of Tn6 peptide binding to fibrin DD(E), primary screen, biochemical, fluorescence polarization, human fibrin, Tn6 probe | Fibrinogen beta chain (Homo sapiens), P02675 | Fibrin DD(E) TRITC-Tn6 fluorescence polarization displacement | inhibition, % at 8.3 µM | actives 0.21% (n = 370,000) | AID 720509, 2013;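 active means inhibition above a per-campaign cutoff: mean of compounds within control limits plus 3 SD, cut at about 15% in these data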;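 further: 0% = median of all compound wells on the plate and 100% = blocking peptide control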
Target sequence (P02675 whole entry, looked up): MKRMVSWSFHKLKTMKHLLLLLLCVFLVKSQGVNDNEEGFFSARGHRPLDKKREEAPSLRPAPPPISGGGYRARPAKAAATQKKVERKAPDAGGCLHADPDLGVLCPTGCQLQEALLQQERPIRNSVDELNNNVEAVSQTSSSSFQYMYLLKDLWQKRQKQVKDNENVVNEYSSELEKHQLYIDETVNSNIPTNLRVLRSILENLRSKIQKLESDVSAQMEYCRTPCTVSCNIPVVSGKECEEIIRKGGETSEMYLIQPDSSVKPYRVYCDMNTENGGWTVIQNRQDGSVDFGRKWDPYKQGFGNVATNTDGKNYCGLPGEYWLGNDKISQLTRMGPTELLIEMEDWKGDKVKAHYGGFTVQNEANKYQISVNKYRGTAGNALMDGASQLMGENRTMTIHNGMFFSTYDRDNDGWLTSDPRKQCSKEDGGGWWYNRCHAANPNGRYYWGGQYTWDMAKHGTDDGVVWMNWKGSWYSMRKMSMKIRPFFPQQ
RTF Ca sens inh – cardiac RTF calcium sensitivity inhibitors, primary screen, biochemical, IANBD-TnC fluorescence, EC70 calcium | Troponin I, cardiac muscle (Homo sapiens) + Troponin T, cardiac muscle (Homo sapiens) + … | IANBD-labeled cardiac RTF, Ca2+ fluorescence | inhibition, % at 7.15 µM | actives 0.12% (n = 340,000) | AID 493244, 2011;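 active means inhibition above the mean inhibition of all tested compounds plus 3 SD, cut at about 17% in these data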;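 further: assay run at fixed EC70 calcium of 1.6 mM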
CRFBP-R2 agonist – agonists of CRF-BP/CRF-R2 complex, primary screen, cell-based, HEK293, calcium dye fluorescence, uHTS; CRF-binding protein / CRF receptor 2 complex (human); calcium dye fluorescence (FLIPR); percent of saturating CRF peptide response; activation, % at 13.2 µM; actives 0.46% (n = 350,000);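 active means activation of at least 50%, plus an integration ratio under a set limit after plate pattern correction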;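 further: plate controls were neutral control wells without compound for no effect and CRF at EC100 for full effect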
Tn7 DDE FP – inhibitors of Tn7 peptide binding to fibrin DD(E), primary screen, biochemical, fluorescence polarization, human fibrin, Tn7 probe | Fibrinogen beta chain (Homo sapiens), P02675 | FP displacement of FITC-Tn7 peptide from fibrin DD(E); 0% = median of compound wells per plate | inhibition, % at 8.3 µM | actives 0.13% (n = 370,000);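 active means inhibition above the mean of compounds falling within the control limits plus 3 SD of them, cut at about 14% in these data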;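 further: 0% = plate median of compound wells and 100% = 10 µM Aha-Tn7 peptide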
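assay system = human clot-derived fibrin DD(E) complex | quantity = Fibrin-DD(E) at 2 µM final | timing = 10 min preincubation, 3 h with tracer, room temperature | signal = fluorescence polarization | measure = percent inhibition | benchmarks = high control wells with 10 µM unlabelled Aha-Tn7 peptide (full inhibition) | replicates = singlicate testing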
cardiac RTF act – cardiac RTF calcium sensitivity activators, primary screen, biochemical, IANBD-TnC fluorescence, EC20 calcium; actives 0.24% (n = 340,000); Troponin I, cardiac muscle (Homo sapiens) + Troponin T, cardiac muscle (Homo sapiens) + …; IANBD-labeled TnC RTF fluorescence at EC20 calcium; 0% EC20 calcium, 100% full calcium; activation, % at 7.2 µM;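 active means activation above the mean over all tested compounds plus 3 SD, cut at about 30% in these data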;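 further: rise in fluorescence read as greater calcium sensitivity of cardiac thin filaments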
CRFR2-BP antag – antagonists of CRF-BP/CRF-R2 complex, primary screen, cell-based, HEK293, calcium dye fluorescence, uHTS; actives 0.59% (n = 350,000); inhibition, % at 11.8 µM; CRF-induced calcium fluorescence;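 active means inhibition of the ligand-induced calcium signal above about 50% at the single tested concentration, limit read from the data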
DDE Tn7 confirm – inhibitors of Tn7 peptide binding to fibrin DD(E), confirmation, biochemical, fluorescence polarization, human fibrin, Tn7 probe. actives 5% (n = 460). shares compounds with Tn7 DDE FP. inhibition, % at 8.3 µM. FP displacement of TRITC-Tn7 peptide from DD(E); 0% set at plate's compound-well median. AID 720628, 2013;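 active means inhibition above the campaign cutoff, the mean of compounds within control limits plus 3 SD, cut at about 14% in these data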;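 further: 100% = median FP of high control wells holding Aha-Tn7 inhibitor peptide; displacers lower polarization since freed probe rises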
Tn7 DDE ctr – counter-screen for inhibitors of Tn7 peptide binding to fibrin DD(E) | inhibition, % at 8.3 µM | actives 3% (n = 460) | shares compounds with Tn7 DDE FP | AID 720633 | TRITC-Tn7 probe displacement, fluorescence polarization;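 active means inhibition above the cutoff, the mean of compounds lying between the control bounds plus 3 SD of those compounds, cut at about 17% in these data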;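 further: 0% = median of compound sample wells and 100% = excess unlabeled Aha-Tn7 peptide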
Numbers without * were called inactive; / = no result shown.

SMILES	Tn6 DDE FP	RTF Ca sens inh	CRFBP-R2 agonist	Tn7 DDE FP	cardiac RTF act	CRFR2-BP antag	DDE Tn7 confirm	Tn7 DDE ctr
CC(C)CC1c2[nH]c3ccccc3c2CCN1C(=O)CCC(=O)N(C)C (stereo not given)	0	0	3	15*	6	-10	3	2
O=C(NC(=O)c1ccc(C(F)(F)F)cc1)Nc1ccc(-c2cnco2)cc1	0	4	-2	14*	5	-8	-2	-3
CC1=C/C(=C\c2ccc(Br)o2)C(=O)O1	2	-1	-1	1	4	1	/	/
O=C(c1ccccc1)N1CCSc2sccc2C1=O	9	-10	1	15*	-1	22	5	-5
COC(=O)[C@H](C(C)C)N(Cc1ccccc1)S(=O)(=O)CCN1CCCC1	5	-2	1	-7	-1	11	/	/
COC(=O)[C@]12C[C@H](CC(=O)NCC34CC5CC(CC(C5)C3)C4)C(=O)N(Cc3ccco3)C1=C[C@H](C(C)(C)C)O[C@@H]2C	3	/	/	-3	/	/	/	/
COc1ccc(CNC(=O)O[C@H]2CC[C@@]34CCCN3C(=O)CCC[C@H]4C2)cc1OC	2	/	/	-3	/	/	/	/
CCOc1ccc(CCN2C(=S)N([C@@H](Cc3ccc(O)cc3)CN3CCC[C@@H]3CN3C(=S)NC[C@@H]3CC(C)C)C[C@@H]2CC(C)C)cc1	-1	/	/	14*	/	/	10	3
C/C(=N\N1CCN(Cc2ccc(Cl)cc2)CC1)c1ccc([N+](=O)[O-])cc1	5	-10	6	15*	-1	13	-4	-6
N/C(=N\OC(=O)Cc1ccc(-c2ccccc2)cc1)c1cccc([N+](=O)[O-])c1	5	0	1	14*	3	7	8	5
COc1ccccc1N1CCN(C(=O)/C=C/c2ccccc2)CC1	-4	-17	-1	-10	-5	-25	/	/
N#Cc1ccc(C(S(=O)(=O)Cc2ccccc2)S(=O)(=O)Cc2ccccc2)cc1	1	/	3	3	/	26	/	/
COc1ccccc1NC(=S)NC(=O)c1c(-c2ccccc2Cl)noc1C	-7	-1	4	-1	7	-15	/	/
C=CCN=C1NC(c2cccc(Cl)c2)C(C(=O)OC)=C(C)N1C (stereo not given)	-4	/	/	-2	/	/	/	/
CCOC(=O)CSc1nc(NCc2ccco2)c2ccccc2n1	-3	3	-1	15*	-10	-10	1	-2
Cc1ccc(S(=O)(=O)C(C#N)c2nc3ccccc3nc2N2CCCC2)cc1 (stereo not given)	1	-19	56*	16*	3	-55	3	2
Cc1cc2nc(-c3ccccc3)c(CC(C)(C)C)n2c(C)c1Br	6	/	/	2	/	/	/	/
Cc1cc(-c2ccc(C(C)C)c(S(=O)(=O)Nc3ccccn3)c2)on1	10	-5	1	18*	-4	-6	-2	-7
CC(C)(C)c1cc(C(=O)N/N=C/c2ccccc2O)n(-c2ccccc2)n1	-5	-10	0	-7	-11	1	/	/
O=C(C(=Cc1ccccc1)c1ccccc1)c1ccccc1	10	/	/	16*	/	/	0	-1
Nc1ccc(S(N)(=O)=O)cc1	6	7	-1	3	-3	4	/	/

Screening data from PubChem BioAssay.
